In ChEMBL document CHEMBL5357024, “MDM2 Antagonist Idasanutlin Reduces HDAC1/2 Abundance and Corepressor Partners but Not HDAC3” (ACS Med Chem Lett, 2024):
The source made the active and inactive calls. No cut-off for these calls is given here.

Experiments:
Format in all cases: cell-based
[1] = target: T1, E3 ubiquitin-protein ligase Mdm2/Histone deacetylase 1 (Homo sapiens) (UniProt Q00987+Q13547); assay: PROTAC activity at MDM2/HDAC1 in human HCT-116 cells assessed as decrease in HDAC1 abundance by measuring remaining activity at 10 uM measured after 24 hrs by Western blot analysis (reference value: 100%)
T1 sequence (Q00987 whole entry, looked up): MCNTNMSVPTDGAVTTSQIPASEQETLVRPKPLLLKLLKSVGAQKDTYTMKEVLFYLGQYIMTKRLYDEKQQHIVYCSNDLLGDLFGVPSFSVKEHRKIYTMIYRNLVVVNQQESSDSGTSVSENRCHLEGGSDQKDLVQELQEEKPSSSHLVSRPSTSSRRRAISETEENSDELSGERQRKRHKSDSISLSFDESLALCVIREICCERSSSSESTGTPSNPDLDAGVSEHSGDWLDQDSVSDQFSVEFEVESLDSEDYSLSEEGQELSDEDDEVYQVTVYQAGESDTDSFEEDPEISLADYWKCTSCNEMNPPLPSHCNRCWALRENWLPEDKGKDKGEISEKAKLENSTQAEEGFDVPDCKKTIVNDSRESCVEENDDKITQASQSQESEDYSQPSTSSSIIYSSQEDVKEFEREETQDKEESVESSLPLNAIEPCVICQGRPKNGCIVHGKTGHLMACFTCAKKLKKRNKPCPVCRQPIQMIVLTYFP
T1 sequence (Q13547 whole entry, looked up): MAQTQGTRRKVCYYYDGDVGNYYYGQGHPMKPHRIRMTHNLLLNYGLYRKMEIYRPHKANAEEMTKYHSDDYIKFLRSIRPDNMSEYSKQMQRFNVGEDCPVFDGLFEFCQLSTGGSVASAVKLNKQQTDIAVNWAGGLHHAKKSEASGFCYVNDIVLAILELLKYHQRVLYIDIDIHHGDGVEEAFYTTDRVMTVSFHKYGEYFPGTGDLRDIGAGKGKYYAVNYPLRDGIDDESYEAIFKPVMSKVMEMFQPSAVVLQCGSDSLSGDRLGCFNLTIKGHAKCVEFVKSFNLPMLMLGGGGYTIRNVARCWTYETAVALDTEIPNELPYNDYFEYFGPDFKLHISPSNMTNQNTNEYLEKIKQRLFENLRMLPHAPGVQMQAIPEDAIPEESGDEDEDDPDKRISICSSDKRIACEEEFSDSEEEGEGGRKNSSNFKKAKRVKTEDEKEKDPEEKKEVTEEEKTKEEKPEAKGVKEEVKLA
In short: (§1)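 HCT116 cells seeded in six-well plates for 24 h, then exposed 24 h to compound (0.01–10 μM) or DMSO in fresh medium. Lysis in Tris-HCl/NaCl/NP-40/Triton X-100 with protease inhibitor. Bradford-normalised 30 μg protein per lane. Quantitative Western blot used specific HDAC1, HDAC2, HDAC3, LSD1 or Sin3a antibodies with IRDye secondaries. Abundance compared with DMSO, n = 2 replicates.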

[2] = target: T2, E3 ubiquitin-protein ligase Mdm2/Histone deacetylase 2 (Homo sapiens) (UniProt Q00987+Q92769); assay: PROTAC activity at MDM2/HDAC2 in human HCT-116 cells assessed as decrease in HDAC2 abundance by measuring remaining activity at 1 uM measured after 24 hrs by Western blot analysis (reference value: 100%); in short: as §1
T2 sequence (Q00987 whole entry, looked up): as the sequence (Q00987 whole entry, looked up) above
T2 sequence (Q92769 whole entry, looked up): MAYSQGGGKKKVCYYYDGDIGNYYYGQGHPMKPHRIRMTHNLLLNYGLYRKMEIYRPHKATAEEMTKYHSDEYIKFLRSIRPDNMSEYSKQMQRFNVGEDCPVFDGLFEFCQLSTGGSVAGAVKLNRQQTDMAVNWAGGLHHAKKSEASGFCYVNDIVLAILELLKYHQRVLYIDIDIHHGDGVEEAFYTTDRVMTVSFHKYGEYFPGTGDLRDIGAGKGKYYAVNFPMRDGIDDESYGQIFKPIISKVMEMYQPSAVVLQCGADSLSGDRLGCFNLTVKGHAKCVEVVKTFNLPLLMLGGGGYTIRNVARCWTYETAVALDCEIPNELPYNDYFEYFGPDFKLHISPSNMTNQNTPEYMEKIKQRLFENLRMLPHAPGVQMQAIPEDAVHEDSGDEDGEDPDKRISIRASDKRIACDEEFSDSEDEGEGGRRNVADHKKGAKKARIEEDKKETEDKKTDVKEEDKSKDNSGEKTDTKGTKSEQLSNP

[3] = target: T3, E3 ubiquitin-protein ligase Mdm2/Histone deacetylase 3 (Homo sapiens) (UniProt Q00987+O15379); assay: PROTAC activity at MDM2/HDAC3 in human HCT-116 cells assessed as reduction in HDAC3 abundance by measuring remaining activity at 1 uM measured after 24 hrs by Western blot analysis (reference value: 100%)
T3 sequence (O15379 whole entry, looked up): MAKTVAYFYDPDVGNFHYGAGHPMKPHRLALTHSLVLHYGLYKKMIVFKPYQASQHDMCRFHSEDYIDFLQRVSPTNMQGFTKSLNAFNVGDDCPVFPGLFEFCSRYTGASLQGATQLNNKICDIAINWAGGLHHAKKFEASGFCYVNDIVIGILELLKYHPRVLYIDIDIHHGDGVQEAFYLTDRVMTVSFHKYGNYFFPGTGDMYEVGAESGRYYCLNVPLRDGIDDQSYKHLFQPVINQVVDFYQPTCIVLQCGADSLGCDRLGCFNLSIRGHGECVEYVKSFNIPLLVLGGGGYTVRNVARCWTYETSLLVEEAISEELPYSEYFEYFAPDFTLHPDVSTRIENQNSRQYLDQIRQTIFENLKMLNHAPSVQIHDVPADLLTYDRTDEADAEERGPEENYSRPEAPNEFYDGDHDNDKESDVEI
T3 sequence (Q00987 whole entry, looked up): as the sequence (Q00987 whole entry, looked up) above
In short: (§2)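 HCT116 cells in DMEM with 10% FBS and glutamine/penicillin/streptomycin at 37 °C, 5% CO2. Seeded 4 × 10^5 cells/well, after 24 h treated 24 h with DMSO or compound in fresh medium. Lysed in Tris-HCl/NaCl/NP-40/Triton X-100 buffer with protease inhibitor, Bradford-quantified, 30 μg protein per lane. Quantitative Western blot with specific HDAC1/2/3 antibodies, IRDye secondaries, infrared imaging, versus DMSO. n = 2 replicates.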

[4] = target: T3, E3 ubiquitin-protein ligase Mdm2/Histone deacetylase 3 (Homo sapiens); assay: PROTAC activity at MDM2/HDAC3 in human HCT-116 cells assessed as induction of HDAC3 degradation at 0.01 to 10 uM by Western blot analysis; settings: dose 0.01-10 µM
[5] = target: T1, E3 ubiquitin-protein ligase Mdm2/Histone deacetylase 1 (Homo sapiens); assay: PROTAC activity at MDM2/HDAC1 in human HCT-116 cells assessed as decrease in HDAC1 abundance by measuring remaining activity at 0.05 uM measured after 24 hrs by Western blot analysis (reference value: 100%); in short: as §1
[6] = target: T2, E3 ubiquitin-protein ligase Mdm2/Histone deacetylase 2 (Homo sapiens); assay: PROTAC activity at MDM2/HDAC2 in human HCT-116 cells assessed as decrease in HDAC2 abundance by measuring remaining activity at 0.01 uM measured after 24 hrs by Western blot analysis (reference value: 100%); in short: as §1
[7] = target: T2, E3 ubiquitin-protein ligase Mdm2/Histone deacetylase 2 (Homo sapiens); assay: PROTAC activity at MDM2/HDAC2 in human HCT-116 cells assessed as decrease in HDAC2 abundance by measuring remaining activity at 0.05 uM measured after 24 hrs by Western blot analysis (reference value: 100%); in short: as §1
[8] = target: T3, E3 ubiquitin-protein ligase Mdm2/Histone deacetylase 3 (Homo sapiens); assay: PROTAC activity at MDM2/HDAC3 in human HCT-116 cells assessed as reduction in HDAC3 abundance by measuring remaining activity at 0.25 uM measured after 24 hrs by Western blot analysis; in short: as §2
[9] = target: T4, Paired amphipathic helix protein Sin3a (Homo sapiens) (UniProt Q96ST3); assay: Induction of SIN3A degradation in human HCT-116 cells assessed as reduction in SIN3A abundance by measuring remaining activity at 0.025 uM measured after 24 hrs by Western blot analysis (reference value: 100%); in short: as §1
T4 sequence (whole entry): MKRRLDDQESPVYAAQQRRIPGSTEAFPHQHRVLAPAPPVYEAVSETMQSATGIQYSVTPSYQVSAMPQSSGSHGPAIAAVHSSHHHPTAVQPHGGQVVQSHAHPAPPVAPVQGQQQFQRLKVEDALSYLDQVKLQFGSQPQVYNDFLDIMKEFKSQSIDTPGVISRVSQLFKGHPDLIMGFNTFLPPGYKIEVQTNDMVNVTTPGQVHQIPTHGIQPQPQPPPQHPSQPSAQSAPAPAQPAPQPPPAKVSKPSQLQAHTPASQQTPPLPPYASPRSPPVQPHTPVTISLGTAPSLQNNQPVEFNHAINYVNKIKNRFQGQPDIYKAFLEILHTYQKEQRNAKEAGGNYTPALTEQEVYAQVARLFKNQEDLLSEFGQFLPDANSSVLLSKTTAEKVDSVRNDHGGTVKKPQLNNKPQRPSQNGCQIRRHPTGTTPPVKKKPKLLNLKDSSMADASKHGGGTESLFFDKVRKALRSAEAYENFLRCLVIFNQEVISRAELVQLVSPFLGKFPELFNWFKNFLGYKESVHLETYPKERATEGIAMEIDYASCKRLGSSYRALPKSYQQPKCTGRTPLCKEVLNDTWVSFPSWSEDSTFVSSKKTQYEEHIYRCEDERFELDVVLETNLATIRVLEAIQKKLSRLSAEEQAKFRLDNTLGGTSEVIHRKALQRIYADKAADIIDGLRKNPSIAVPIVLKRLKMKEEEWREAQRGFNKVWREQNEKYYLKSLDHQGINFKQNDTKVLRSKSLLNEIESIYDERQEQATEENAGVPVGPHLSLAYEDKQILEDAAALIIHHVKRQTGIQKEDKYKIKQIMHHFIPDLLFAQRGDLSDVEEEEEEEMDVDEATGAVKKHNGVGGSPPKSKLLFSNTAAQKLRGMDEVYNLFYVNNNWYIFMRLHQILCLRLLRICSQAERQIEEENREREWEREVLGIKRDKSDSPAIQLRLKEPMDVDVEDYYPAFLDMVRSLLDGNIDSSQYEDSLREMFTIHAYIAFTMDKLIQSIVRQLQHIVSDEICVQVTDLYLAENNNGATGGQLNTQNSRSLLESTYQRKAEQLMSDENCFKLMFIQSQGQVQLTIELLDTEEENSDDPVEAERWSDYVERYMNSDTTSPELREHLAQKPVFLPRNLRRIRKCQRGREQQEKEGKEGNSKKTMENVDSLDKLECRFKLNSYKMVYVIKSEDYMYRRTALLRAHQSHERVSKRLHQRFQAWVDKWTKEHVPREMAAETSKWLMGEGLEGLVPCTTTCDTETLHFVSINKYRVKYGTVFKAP

[10] = target: T4, Paired amphipathic helix protein Sin3a (Homo sapiens); assay: Induction of SIN3A degradation in human HCT-116 cells assessed as reduction in SIN3A abundance by measuring remaining activity at 0.1 uM measured after 24 hrs by Western blot analysis (reference value: 100%); in short: as §1
[11] = target: T4, Paired amphipathic helix protein Sin3a (Homo sapiens); assay: Induction of SIN3A degradation in human HCT-116 cells assessed as reduction in SIN3A abundance by measuring remaining activity at 1 uM measured after 24 hrs by Western blot analysis (reference value: 100%); in short: as §1
[12] = target: Lysine-specific histone demethylase 1A (Homo sapiens) (UniProt O60341); assay: Induction of LSD1 degradation in human HCT-116 cells assessed as reduction in LSD1 abundance by measuring remaining activity at 10 uM measured after 24 hrs by Western blot analysis (reference value: 100%); in short: as §1

`COc1cc(C(=O)NCCOCCOCCOCCOCCC(=O)Nc2ccc(C(=O)Nc3ccccc3N)cc2)ccc1NC(=O)[C@@H]1N[C@@H](CC(C)(C)C)[C@](C#N)(c2ccc(Cl)cc2F)[C@H]1c1cccc(Cl)c1F` gave an Activity [1] of 36%, an Activity [2] of 69% and an Activity [3] of 104%. The Activity [4] was “inactive”, the Activity [5] was 88% and the Activity [6] was 97%. For the same compound, the Activity [7] was 90%, the Activity [8] was 102% and the Activity [9] was 100%. The Activity [10] was 99%, the Activity [11] was 70% and the Activity [12] was 65%.
